A selection: hits, their analogues and other compounds. The true share with any hit is near 3.7%.
KCNK9 inh: KCNK9 potassium channel inhibitors, primary screen, HEK293 cells, thallium flux; Potassium channel subfamily K member 9 (Homo sapiens), Q9NPC2; FluxOR thallium flux fluorescence; hits give low values; B-score at 10 µM; actives 1.2% (n = 310,000); AID 488922, 2010;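 active = ratio B-score over 3 SD below the library mean, with starting fluorescence within 5 SD of its mean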;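 note: negative B-score means less thallium flux so channel inhibition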
Kir21 block: inhibitors of mouse Kir2.1 inward-rectifier potassium channel | Inward rectifier potassium channel 2 (Mus musculus), P35561 | HEK293-Kir2.1, FluxOR thallium flux fluorescence; hits give low values | B-score at 10 µM | actives 0.85% (n = 310,000);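 active = fluorescence ratio B-score at or below minus 3 SD of library scores, with starting-brightness B-score within 2 SD, cut at about -4.2 in these data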;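 note: channel flux triggered by added potassium and thallium sulfate stimulus; B-score of peak minus minimum fluorescence over baseline after thallium stimulus; more negative B-score means stronger Kir2.1 block with less thallium influx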
hERG protect: hERG rescue from dofetilide block, primary screen, cell-based, CHO-hERG, FluxOR thallium flux, dofetilide IC70. Voltage-gated inwardly rectifying potassium channel KCNH2 (Homo sapiens), Q12809. dofetilide IC70 present. activation (rescue from dofetilide block), less the hit threshold, % at 10 µM. actives 0.51% (n = 310,000). AID 1511, 2009;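 active = activation above the mean of controls blocked by dofetilide plus 5 SD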;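 note: thallium influx through hERG after potassium depolarization seen as dye fluorescence rise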
KCNQ1 pot: potentiators or activators of KCNQ1 channel, primary screen, cell-based, thallium flux, high-throughput; Potassium voltage-gated channel subfamily KQT member 1 (Homo sapiens), P51787; CHO-K1 KCNQ1, thallium flux FluxOR fluorescence; hits give high values; B-score at 10 µM; actives 0.35% (n = 310,000); AID 2648, 2010;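 active = fluorescence ratio B-score, a plate-corrected score, at least three library SD, with initial intensity B-score within 5 SD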
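System: Stable KCNQ1 CHO-K1 line | Incubation: 90 min dye loading and 20 min compound exposure, both at room temperature | Measure: Ratio B score | Medium: Assay buffer for compound exposure, DMSO matched across wells | Compound dosing: Single-concentration screen | Probe or stimulus: K+/Tl+ depolarizing stimulus | Measured by: Kinetic FluxOR fluorescence, 10 s baseline plus 110 s post-stimulus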
KCNK3 block: human KCNK3 channel inhibitors, primary screen, CHO cells, FluxOR thallium flux, B-score; Potassium channel subfamily K member 3 (Homo sapiens), O14649; FluxOR fluorescence; hits give low values; B-score at 10 µM; actives 0.84% (n = 340,000);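 active = B-score under library mean minus 4 SD, starting fluorescence ratio at most library mean plus 5 SD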;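 note: more negative B-score means stronger inhibition of thallium flux through KCNK3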
KCNQ1 inh: inhibitors of human KCNQ1 channel, primary screen, cell-based, thallium flux, high-throughput | Potassium voltage-gated channel subfamily KQT member 1 (Homo sapiens), P51787 | CHO-K1 KCNQ1, FluxOR thallium flux fluorescence; hits give high values | B-score at 10 µM | actives 1.3% (n = 310,000) | AID 2642, 2010;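 active = compounds whose thallium flux B-score, printed positive for inhibition, exceeds three library SD while starting fluorescence stays within three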;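 note: channel opened by potassium depolarization with thallium stimulus after 20 min compound exposure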
KCNQ1 inh valid: KCNQ1 potassium channel inhibitors, confirmation, cell-based, Tl flux, duplicate. shares compounds with KCNQ1 inh. KCNQ1 cell line, FluxOR thallium flux fluorescence. inhibition, % at 10 µM. actives 93% (n = 1,600);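 active = primary screen active, with duplicate mean exceeding buffer control mean plus 3 SD of buffer wells, cut at about 28% in these data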;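 note: 0% = buffer control ratio and 100% = XE991 inhibitor control ratio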
CHO KCNQ1 ctr: thallium flux effects in parental CHO cells, counter-screen for KCNQ1 inhibitor project, cell-based, Tl flux; fluorescence ratio (Tl flux) at 10 µM; AID 588366, 2011; parental CHO-K1, FluxOR thallium flux fluorescence ratio; hits give low values; zero means no signal rise above baseline; shares compounds with KCNQ1 inh; actives 21% (n = 1,600);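 active = mean of duplicate thallium-flux fluorescence ratios in parental host cells more than 5 SD below the buffer control mean, cut at about 0.38 in these data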;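 note: ratio is peak minus minimum fluorescence divided by baseline fluorescence; actives read low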
KCNQ1 ephys val: KCNQ1 channel inhibitors, confirmation, orthogonal assay, cell-based, automated electrophysiology | shares compounds with KCNQ1 inh | KCNQ1-CHO cells, automated patch clamp current | calls only at 10 µM | actives 20% (n = 490);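 active = KCNQ1 current drop exceeding 3 SD of negative control wells, seen in both duplicate runs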;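 note: steady state current during a 2 s step from -80 to +40 mV; negative values mean current inhibition and positive values mean potentiation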
KCNQ2 spec: KCNQ2 channel inhibition, selectivity assay for KCNQ1 inhibitor project, cell-based. shares compounds with KCNQ1 inh. KCNQ2 cells, FluxOR thallium flux fluorescence. inhibition, % at 10 µM. actives 71% (n = 1,600). AID 651746, 2012;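 active = mean percent inhibition of the KCNQ2 thallium signal more than 5 SD above the buffer-only control wells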;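 note: KCNQ2 expressed in CHO cells; 0% = buffer control wells and 100% = XE-991 inhibitor control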
Target sequence (O88943 whole entry, looked up): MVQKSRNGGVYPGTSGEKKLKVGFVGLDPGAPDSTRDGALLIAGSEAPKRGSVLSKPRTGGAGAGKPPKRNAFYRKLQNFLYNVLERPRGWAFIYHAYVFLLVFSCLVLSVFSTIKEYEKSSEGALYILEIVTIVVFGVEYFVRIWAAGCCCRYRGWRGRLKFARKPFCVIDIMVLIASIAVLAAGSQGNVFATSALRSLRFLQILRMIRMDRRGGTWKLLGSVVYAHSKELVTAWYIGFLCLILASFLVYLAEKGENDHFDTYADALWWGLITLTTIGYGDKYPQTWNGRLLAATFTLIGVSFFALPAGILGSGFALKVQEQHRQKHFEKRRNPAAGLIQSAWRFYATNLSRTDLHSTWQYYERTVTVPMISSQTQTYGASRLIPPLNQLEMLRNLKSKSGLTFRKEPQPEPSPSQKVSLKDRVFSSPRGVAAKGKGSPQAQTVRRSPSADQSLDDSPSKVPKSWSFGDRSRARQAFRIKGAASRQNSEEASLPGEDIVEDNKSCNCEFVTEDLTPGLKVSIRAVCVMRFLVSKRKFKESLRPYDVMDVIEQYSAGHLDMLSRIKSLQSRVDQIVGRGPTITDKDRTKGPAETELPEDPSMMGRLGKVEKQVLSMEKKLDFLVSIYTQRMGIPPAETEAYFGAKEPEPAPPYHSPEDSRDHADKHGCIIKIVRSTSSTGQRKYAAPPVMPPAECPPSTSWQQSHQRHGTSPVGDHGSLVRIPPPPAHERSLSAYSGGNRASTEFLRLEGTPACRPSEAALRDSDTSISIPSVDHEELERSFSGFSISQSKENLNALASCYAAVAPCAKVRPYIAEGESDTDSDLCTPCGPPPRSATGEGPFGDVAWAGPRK
KCNQ1 KCNE1 spec: KCNQ1/KCNE1 channel inhibition, selectivity assay for KCNQ1 inhibitor project, CHO-K1 cells, thallium flux, FluxOR | shares compounds with KCNQ1 inh | inhibition, % at 10 µM | FluxOR thallium flux fluorescence | actives 77% (n = 1,600) | AID 652147, 2013;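 active = mean percent inhibition of duplicate wells above the buffer-only control mean plus 3 SD of those controls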;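 note: 0% = buffer only wells and 100% = XE-991 inhibitor control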
Active calls of the source: *; i = inactive; · = no result shown; + = active, no number.

SMILES | KCNK9 inh | Kir21 block | hERG protect | KCNQ1 pot | KCNK3 block | KCNQ1 inh | KCNQ1 inh valid | CHO KCNQ1 ctr | KCNQ2 spec | KCNQ1 KCNE1 spec | others
Cc1cc(NC2CCCCC2)nc2ccccc12 | i | -0.68 | -18.6 | i | i | 6* | 57.5* | 0.45 | 59.0%* | 49.0%*
Oc1ccccc1N=Nc1ccccc1O | i | -0.03 | -11.9 | i | i | 13* | 61.5* | 0.505 | i | i
CCSC1=C(C#N)C(c2ccccc2Cl)C(C(=O)c2cccs2)C(O)(C(F)(F)F)N1 (centres undefined) | i | -1.49 | -19.0 | i | i | i | · | · | · | ·
Cn1c2ccccc2c2c(C(=O)NCc3ccco3)cn(C3CCCCC3)c(=O)c21 | i | 0.53 | -10.7 | i | i | i | · | · | · | ·
CCN(c1cccc(C)c1)S(=O)(=O)c1ccc2c(c1)NC(=O)CCS2 | i | 0.77 | -7.3 | i | i | i | · | · | · | ·
COC(=O)CSc1nc(C2CC2)cc(C(F)(F)F)c1C#N | i | -1.96 | -12.0 | i | i | i | · | · | · | ·
CCN(CC)CC#CCOC(c1ccccc1)c1ccccc1 | i | -2.97 | -22.4 | i | i | i | · | · | · | ·
Cc1ccc(Cn2nnc3c(=O)[nH]c(C4CCN(C(=O)Cc5cccs5)CC4)nc32)cc1 | i | -0.09 | -10.8 | i | i | 7* | 0.0 | 0.494 | i | i
Cn1ncc(Cl)c1C(=O)NNC(=O)Nc1cccc2ccccc12 | i | 0.01 | -12.6 | i | i | i | · | · | · | ·
Cc1cc(C)cc(NC(=O)CSc2nc3ccccc3nc2N2CCCC2)c1 | i | 0.85 | -9.6 | i | i | i | · | · | · | ·
COc1ccc(-c2ccc(SCC(=O)NC3CCCCC3)nn2)cc1 | i | -0.89 | -3.4 | i | i | i | · | · | · | ·
FC(F)(F)c1cc(-c2ccco2)nc(N2CCN(Cc3ccccc3)CC2)n1 | i | 0.76 | -10.5 | i | i | 8* | 82.0* | 0.421 | 75.0%* | 105.5%*
CN(C)S(=O)(=O)c1ccc(Cl)c(NC(=O)COC(=O)c2cc(-c3ccccc3)nc3ccccc23)c1 | i | 0.88 | -10.2 | i | i | 6* | 60.5* | 0.488 | 74.3%* | 74.5%*
Cc1ccc(-c2n[nH]c(=S)n2/N=C/c2ccc(C)o2)cc1 | i | -0.71 | -6.2 | i | i | 6* | 0.0 | 0.52 | i | i
CCOC(=O)c1cnc(-n2nc(C)cc2C)nc1NC1CCCCC1 | i | 1.8 | -32.3 | i | i | 11* | 76.0* | 0.396 | 108.0%* | 107.0%*
